Bioassay records deposited in PubChem by several laboratories.
Rows were chosen to be rich in hits. Some 1.7% of all compounds tested hit in one or more screens of this group.
Rpn11 inh: Rpn11 (human) deubiquitinase inhibition. O00487. human 26S proteasome, Ub4-pepOG fluorescence polarization; 20S core pre-blocked with epoxomicin. calls only at 20 µM. hit rate 0.59% among 360,000;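 active = inhibition at 20 µM, scaled to each plate's controls, above about 33%, limit read from the data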
IDE inh: cellular human IDE inhibition | P14735 | HEK cells, FAbetaB cleavage, fluorescence polarization | inhibition, % at 5.59 µM | hit rate 0.41% among 320,000;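 active = percent inhibition above the average of all tested compounds plus 3 SD, set per screening campaign, cut at about 16% in these data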;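 also: IDE supplied by intact live HEK cells; FP after avidin binding of uncleaved biotin substrate so inhibition keeps polarization high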
HNF4A DNA FP: change in binding of human HNF4 alpha to DNA | P41235 | activity change, % at 10 µM | HNF4a-FITC DNA binding, fluorescence polarization, 1 h | hit rate 0.3% among 360,000; in the data active = activity change above about 30%, passing the limit was not always enough
CSN deneddyl inh: blocks human CSN-mediated cullin deneddylation; Q92905; Purified CSN, SCF-Nedd8-OG deneddylation, fluorescence polarization; inhibition, % at 12.5 µM; hit rate 0.38% among 360,000; AID 651999;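 active = pattern-corrected inhibition above about 35%, with an unprinted fluorescence ratio check between 0.5 and 1.5, limit read from the data, passing the limit was not always enough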
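Detection – fluorescence polarization · System – HEK293T-derived human Csn5 enzyme · Controls – substrate-only high control, full reaction low control · Timing – 90 min, room temperature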
IDE act: IDE (human) activation, cell-based. P14735. HEK cells, FAbeta-B cleavage, fluorescence polarization; 0% vehicle, 100% cell-free pure enzyme wells. activation, % at 5.96 µM. hit rate 0.073% among 340,000. AID 493087;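 active = activation above the mean of all tested compounds plus 3 SD, set per screening campaign, cut at about 17% in these data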
TPT1 inhibitor: C. albicans TPT1 enzyme inhibition. recombinant caTPT1, FP RNA substrate dephosphorylation. inhibition, % at 5 µM. hit rate 0.81% among 300,000. AID 1962;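 active = inhibition above the mean of all tested compounds plus 3 SD, set per screening campaign, cut at about 24% in these data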
CSN deneddyl val: validation of inhibitors of human CSN-mediated cullin deneddylation. shares compounds with CSN deneddyl inh. Csn5 deneddylation of SCF-Nedd8OG, fluorescence polarization, 90 min. inhibition, % at 16.6 µM. hit rate 62% among 540; in the data active = inhibition above about 50%
MMP2 cntr CSN: counter-screen for CSN deneddylation inhibitors: human MMP-2 inhibition; hit rate 33% among 540; shares compounds with CSN deneddyl inh; recombinant MMP-2, FRET substrate fluorescence, 60 min; inhibition, % at 16.6 µM;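 active = corrected plate-normalized z-score of 5 or more, or -5 or less, or inhibition of 15% or more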
Target sequence (P08253 whole entry, looked up): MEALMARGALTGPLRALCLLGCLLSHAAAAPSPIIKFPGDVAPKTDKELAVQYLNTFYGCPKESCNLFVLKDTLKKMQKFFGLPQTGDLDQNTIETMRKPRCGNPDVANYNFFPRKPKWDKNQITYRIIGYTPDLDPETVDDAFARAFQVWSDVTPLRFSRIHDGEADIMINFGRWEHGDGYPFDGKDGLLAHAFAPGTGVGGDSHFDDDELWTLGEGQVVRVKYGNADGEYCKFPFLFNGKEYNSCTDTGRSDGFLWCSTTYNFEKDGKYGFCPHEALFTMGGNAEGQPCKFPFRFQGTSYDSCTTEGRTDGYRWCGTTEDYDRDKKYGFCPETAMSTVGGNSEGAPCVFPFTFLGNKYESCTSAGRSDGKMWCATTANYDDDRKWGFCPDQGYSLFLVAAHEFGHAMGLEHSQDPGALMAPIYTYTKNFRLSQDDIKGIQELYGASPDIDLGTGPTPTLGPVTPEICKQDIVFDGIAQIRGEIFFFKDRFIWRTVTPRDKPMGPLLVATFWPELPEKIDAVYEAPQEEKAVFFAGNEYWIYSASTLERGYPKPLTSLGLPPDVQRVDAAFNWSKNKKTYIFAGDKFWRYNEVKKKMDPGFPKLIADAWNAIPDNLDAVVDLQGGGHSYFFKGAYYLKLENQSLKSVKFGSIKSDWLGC
Thrombin counter: counter-screen for CSN deneddylation inhibitors: bovine thrombin inhibition | AID 720656 | shares compounds with CSN deneddyl inh | inhibition, % at 16.6 µM | bovine thrombin cleavage of Ub4-pepOG, fluorescence polarization | hit rate 49% among 540;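 active = inhibition at or above a set limit, with a fluorescence interference ratio between 0.5 and a set maximum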
Hits are given with their value; - = inactive; . = not tested or not shown; ! = not active in a repeat.

SMILES	Rpn11 inh	IDE inh	HNF4A DNA FP	CSN deneddyl inh	IDE act	TPT1 inhibitor	CSN deneddyl val	MMP2 cntr CSN	Thrombin counter
O=[N+]([O-])c1ccc(N2N=C(c3ccccc3)CC2c2ccccc2O)cc1 (configuration not stated)	.	.	86.2	56.0	-	.	50.8	-	58.9
O=C(Nc1ccc(Nc2ccncc2)cc1)c1ccc(Nc2ccnc3ccc([N+](=O)[O-])cc23)cc1[N+](=O)[O-]	-	-	-	54.5	-	-	.	36.0	-
CC1=NN(c2ccccc2)C(=O)/C1=C\c1cn(-c2ccccc2)nc1C	-	-	-	-	-	-	.	.	.
CCN(CC)c1ccc(/C=C2\SC(N)=NC2=O)cc1	.	.	-	68.3	-	.	131.2	-33.1	77.7
CCCCn1c(NC(=O)c2ccc(Br)o2)c(S(=O)(=O)c2ccccc2)c2nc3ccccc3nc21	-	-	-	48.3	-	-	101.2	-	-
O=C1/C(=C/c2ccco2)Oc2c1ccc(O)c2CN1CCCCC1	-	-	-	42	-	-	.	-	-
Cc1oc(C)c2c(=O)ccc3c(c12)OC(N)=C(C#N)C3c1ccccc1 (configuration not stated)	.	-	-	-	-	-	.	.	.
CN1CCN(C(=O)/C(=C/c2ccc(F)cc2)NC(=O)c2ccccc2)CC1	-	-	-	-	-	-	.	.	.
CCOC(=O)C1CCN(C(=O)C2CCN(c3nn4c(=O)cc(C)nc4s3)CC2)CC1	-	-	-	-	-	-	.	.	.
CCc1ccc(N=C2NC(=O)/C(=C/c3cc(Br)c(OCC(=O)O)c(OC)c3)S2)cc1	-	-	-	47	-	-	77	-	-
O=C1CCCC2=C1C(c1ccco1)Nc1ccc3ccccc3c12 (configuration not stated)	-	-	-	40	-	-	.	17	-
O=C(NCc1ccccc1C(F)(F)F)c1cccc2c1C(=O)c1ccc(N3CCC(N4CCCCC4)CC3)cc1S2(=O)=O	.	.	-	143	.	.	-	-45	46
COc1ccccc1CNC(=O)COC(=O)c1cc(-c2ccco2)nc2ccccc12	-	-	-	49	-	-	.	-	-
CCOc1cccc(/C=C2\NC(=S)N(c3ccccc3)C2=O)c1O	-	-	-	-	-	-	.	.	.
COc1ccccc1NC(=O)CCC(=O)Nc1ccccc1OC	-	-	-	-	-	-	.	.	.
CN1CCN(c2cc(N3CCN(C(=O)c4ccco4)CC3)c3c4c(onc24)-c2ccccc2C3=O)CC1	.	-	-	-	-	-	.	.	.
CS(=O)(=O)N(CCc1ccccc1)CC(=O)NCc1ccccc1	-	-	-	-	-	-	.	.	.
O=S(=O)(c1ccc(-c2ccon2)s1)N1CCCC1	-	-	-	-	-	-	.	.	.
CC1(C)CC(NC(=O)c2cccc(F)c2)CC(C)(C)N1	-	-	-	-	-	-	.	.	.
O=C1NC(=S)S/C1=C\c1cc(Cl)cc(Cl)c1O	.	.	-	45.0	-	.	54.3	-	56.3
C/C(=N/Nc1ccc([N+](=O)[O-])cc1)c1c[nH]c2ccccc12	.	.	70	43	-	.	69	-	22
COc1ccccc1/C=N\NC(=O)c1c(C)nc2ccc(Cl)cn12	-	.	-	-	-	.	.	.	.
CC(O)CC(=O)OC[C@]12CC[C@H]3[C@@](C)(CC[C@H]4C(C)(C)CCC[C@]34C)[C@@H]1CC(C1=CC(=O)OC1O)O2 (some centres not stated)	-	.	-	46.0	.	.	-	-	-
COC1C(CO)OC(n2c3c(Cl)cccc3c3c4c(c5c6cccc(Cl)c6[nH]c5c32)C(=O)NC4=O)C(O)C1O (configuration not stated)	.	.	-	80	-	.	197	-	-
